Measurements as given in ChEMBL document CHEMBL3046760, “Preharvest L-arginine treatment induced postharvest disease resistance to Botrysis cinerea in tomato fruits” (2011).
Active and inactive are the calls of the source. The rule behind the calls is not given here.

Assays:
[1] = tested on: Botrytis cinerea; assay: Induction of resistance to Botryotinia fuckeliana-induced tomato fruit Solanum lycopersicum cv. No. 4 Zhongshu gray mold disease assessed as disease incidence at 0.5 mM injected near root area measured after 6 days relative to control; type: functional
How it was run: (§1)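 Plants received 5 mL of L-arginine (0.5, 1 or 5 mM) by injection at a cut near the root area, with distilled water as control; 30 plants per treatment. Green mature fruit were picked 0–12 days after treatment. Fruit were ethanol-sterilised and wounded at three equator sites, each receiving 10 μL of 2 × 10^5 conidia/mL. Fruit were kept at 25 °C, 90–95% RH. Incidence and lesion area (3.14 × (d/2)²) were scored at 4 days; three replicates.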

[2] = tested on: Solanum lycopersicum; assay: Induction of resistance to Botrytis cinerea-induced Solanum lycopersicum (tomato) fruit Solanum lycopersicum cv. No. 4 Zhongshu gray mold disease assessed as induction of total phenolics content at 1 mM preharvest treatment measured after 3 days relative to control; type: functional
How it was run: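 Plants received 1 mM L-arginine (5 mL) injected near the root, with a water control. A685 was calibrated against […] and expressed as catechin equivalents (mg/100 g FW). Mean of three replicates.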

[3] = tested on: Botrytis cinerea; assay: Induction of resistance to Botryotinia fuckeliana-induced tomato fruit Solanum lycopersicum cv. No. 4 Zhongshu gray mold disease assessed as inhibition of lession area at 1 mM injected near root area measured after 6 days relative to control; type: functional; conditions: 144 h; how it was run: as §1
[4] = tested on: Botrytis cinerea; assay: Induction of resistance to Botryotinia fuckeliana-induced tomato fruit Solanum lycopersicum cv. No. 4 Zhongshu gray mold disease assessed as disease incidence at 5 mM injected near root area measured after 12 days relative to control; type: functional, organism-based; how it was run: as §1
[5] = tested on: Botrytis cinerea; assay: Induction of resistance to Botryotinia fuckeliana-induced tomato fruit Solanum lycopersicum cv. No. 4 Zhongshu gray mold disease assessed as disease incidence at 1 mM injected near root area measured after 3 days relative to control; type: functional; how it was run: as §1
[6] = tested on: Botrytis cinerea; assay: Effect on mycelial growth of Botryotinia fuckeliana relative to control; type: functional, organism-based
How it was run: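 Mycelial growth on PDA containing 1 mM L-arginine in the molten agar. A 7 mm B. cinerea disk was placed at the centre of a 90 mm dish and incubated at 25 °C. Colony diameter was read at 2, 3 and 4 days. Inhibition (%) = (control diameter − treated diameter)/(control diameter − 7 mm) × 100. Triplicate plates; the experiment was run twice.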

[7] = tested on: Botrytis cinerea; assay: Induction of resistance to Botryotinia fuckeliana-induced tomato fruit Solanum lycopersicum cv. No. 4 Zhongshu gray mold disease assessed as disease incidence at 0.5 mM injected near root area measured after 12 days relative to control; type: functional, organism-based; how it was run: as §1
[8] = tested on: Solanum lycopersicum; assay: Induction of resistance to Botrytis cinerea-induced Solanum lycopersicum (tomato) fruit Solanum lycopersicum cv. No. 4 Zhongshu gray mold disease assessed as induction of defensive enzyme polyphenoloxidase activity at 1 mM preharvest treatment measured after 3 days relative to control; type: functional, organism-based
How it was run: (§2)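 Plants received 1 mM L-arginine (5 mL) injected near the root, with a water control. Fruit mesocarp was extracted in phosphate pH 6.8 (PAL, PPO) or acetate pH 5 (CHI, GLU) buffer. Readouts: PAL, L-phenylalanine in borate pH 8.8, 30 °C 1 h, A290. PPO, 0.1 M catechol, ΔA420 over 3 min. CHI, colloidal chitin at 40 °C then snailase, A585. GLU, 0.4% laminarin at 37 °C 1 h, DNS, A500. Three replicates.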

[9] = tested on: Botrytis cinerea; assay: Induction of resistance to Botryotinia fuckeliana-induced tomato fruit Solanum lycopersicum cv. No. 4 Zhongshu gray mold disease assessed as inhibition of lession area at 1 mM injected near root area measured after 12 days relative to control; type: functional; conditions: 288 h; how it was run: as §1
[10] = tested on: Solanum lycopersicum; assay: Induction of resistance to Botrytis cinerea-induced Solanum lycopersicum (tomato) fruit Solanum lycopersicum cv. No. 4 Zhongshu gray mold disease assessed as induction of defensive enzyme beta-1,3-glucanase activity at 1 mM preharvest treatment measured after 3 days relative to control; type: functional; how it was run: as §2
[11] = tested on: Solanum lycopersicum; assay: Induction of resistance to Botrytis cinerea-induced Solanum lycopersicum (tomato) fruit Solanum lycopersicum cv. No. 4 Zhongshu gray mold disease assessed as induction of defensive enzyme chitinase activity at 1 mM preharvest treatment measured after 3 days relative to control; type: functional; how it was run: as §2
[12] = tested on: Botrytis cinerea; assay: Induction of resistance to Botryotinia fuckeliana-induced tomato fruit Solanum lycopersicum cv. No. 4 Zhongshu gray mold disease assessed as disease incidence at 0.5 mM injected near root area measured after 3 days relative to control; type: functional; how it was run: as §1
[13] = tested on: Botrytis cinerea; assay: Induction of resistance to Botryotinia fuckeliana-induced tomato fruit Solanum lycopersicum cv. No. 4 Zhongshu gray mold disease assessed as inhibition of lession area at 1 mM injected near root area measured after 9 days relative to control; type: functional; conditions: 216 h; how it was run: as §1
[14] = tested on: Solanum lycopersicum; assay: Induction of resistance to Botrytis cinerea-induced Solanum lycopersicum (tomato) fruit Solanum lycopersicum cv. No. 4 Zhongshu gray mold disease assessed as induction of defensive enzyme beta-1,3-glucanase activity at 1 mM preharvest treatment measured after 6 days relative to control; type: functional; how it was run: as §2
[15] = tested on: Botrytis cinerea; assay: Induction of resistance to Botryotinia fuckeliana-induced tomato fruit Solanum lycopersicum cv. No. 4 Zhongshu gray mold disease assessed as disease incidence at 1 mM injected near root area measured after 12 days relative to control; type: functional, organism-based; how it was run: as §1
[16] = tested on: Solanum lycopersicum; assay: Induction of resistance to Botrytis cinerea-induced Solanum lycopersicum (tomato) fruit Solanum lycopersicum cv. No. 4 Zhongshu gray mold disease assessed as induction of defensive enzyme phenylalanine ammonialyase activity at 1 mM preharvest treatment measured after 9 days relative to control; type: functional, organism-based; how it was run: as §2
[17] = tested on: Botrytis cinerea; assay: Induction of resistance to Botryotinia fuckeliana-induced tomato fruit Solanum lycopersicum cv. No. 4 Zhongshu gray mold disease assessed as disease incidence at 5 mM injected near root area measured after 3 days relative to control; type: functional; how it was run: as §1
[18] = tested on: Solanum lycopersicum; assay: Induction of resistance to Botrytis cinerea-induced Solanum lycopersicum (tomato) fruit Solanum lycopersicum cv. No. 4 Zhongshu gray mold disease assessed as increase in NOS activity at 1 mM preharvest treatment measured after 3 days relative to control; type: functional, organism-based
How it was run: (§3)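 Plants received 1 mM L-arginine (5 mL) injected near the root, with a water control. Frozen fruit mesocarp was extracted in HEPES-KOH pH 7.6 buffer. For NO, extract was pretreated with catalase and SOD, oxyhemoglobin was added, and A550 was read at 37 °C against a buffer blank; results are given as μmol/g FW. NOS was measured by the hemoglobin assay on cytosolic/microsomal fractions. Three replicates.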

[19] = tested on: Botrytis cinerea; assay: Induction of resistance to Botryotinia fuckeliana-induced tomato fruit Solanum lycopersicum cv. No. 4 Zhongshu gray mold disease assessed as disease incidence at 5 mM injected near root area measured after 6 days relative to control; type: functional; how it was run: as §1
[20] = tested on: Solanum lycopersicum; assay: Induction of resistance to Botrytis cinerea-induced Solanum lycopersicum (tomato) fruit Solanum lycopersicum cv. No. 4 Zhongshu gray mold disease assessed as increase in NO content at 1 mM preharvest treatment measured after 3 days relative to control; type: functional, organism-based; how it was run: as §3
[21] = tested on: Botrytis cinerea; assay: Induction of resistance to Botryotinia fuckeliana-induced tomato fruit Solanum lycopersicum cv. No. 4 Zhongshu gray mold disease assessed as disease incidence at 1 mM injected near root area measured after 6 days relative to control; type: functional; how it was run: as §1
[22] = tested on: Solanum lycopersicum; assay: Induction of resistance to Botrytis cinerea-induced Solanum lycopersicum (tomato) fruit Solanum lycopersicum cv. No. 4 Zhongshu gray mold disease assessed as induction of defensive enzyme beta-1,3-glucanase activity at 1 mM preharvest treatment measured after 9 days relative to control; type: functional; how it was run: as §2
[23] = tested on: Botrytis cinerea; assay: Induction of resistance to Botryotinia fuckeliana-induced tomato fruit Solanum lycopersicum cv. No. 4 Zhongshu gray mold disease assessed as inhibition of lession area at 1 mM injected near root area measured after 3 days relative to control; type: functional; conditions: 72 h; how it was run: as §1

Structure (SMILES): N=C(N)NCCC[C@H](N)C(=O)O [ARGININE]
- Activity [1]: 31%
- fold change (FC) [2]: 1.17
- inhibition in vivo at 1000 µM [3]: 90%
- Activity [4]: Active
- Activity [5]: 16%
- Activity [6]: inactive
- Activity [7]: Active
- Activity [8]: Active
- inhibition in vivo at 1000 µM [9]: 85%
- fold change (FC) [10]: 1.6
- fold change (FC) [11]: 1.9
- Activity [12]: 29%
- inhibition in vivo at 1000 µM [13]: 90%
- fold change (FC) [14]: 1.4
- Activity [15]: Active
- Activity [16]: Active
- Activity [17]: 37%
- Activity [18]: Active
- Activity [19]: 38%
- Activity [20]: Active
- Activity [21]: 18%
- fold change (FC) [22]: 3.1
- inhibition in vivo at 1000 µM [23]: 86%
